“And” between values parts separate entries of the source, which are not always exact repeats. Equal values may be shown once.
Legend:
[1] = test system: CYP3A4/CYP1A2; conditions: 14 patients, repeat-dose dabrafenib (HPMC capsules); cited from earlier work
[2] = test system: CYP2C9; conditions: 14 patients, repeat-dose dabrafenib (HPMC capsules); cited from earlier work
[3] = test system: OATP1B1; conditions: in vitro; cited from earlier work
[4] = test system: OATP1B3; conditions: in vitro; cited from earlier work
[5] = test system: CYP2B6; conditions: in vitro, via activation of the pregnane X receptor and constitutive androstane receptor; cited from earlier work
[6] = test system: CYP3A4; conditions: in vitro, via activation of the pregnane X receptor and constitutive androstane receptor; cited from earlier work
[7] = test system: BCRP; conditions: in vitro; cited from earlier work
[8] = cited from earlier work
[9] = Safety and tolerability in patients; format: in vivo, human; conditions: 16 patients, midazolam 3 mg
Method in brief: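 Open-label, fixed-sequence study in patients with BRAF V600 mutation–positive tumours. CYP3A and OATP1B1/1B3 probe substrates (3 mg and 10 mg) were given together on day 1, then with the test compound (150 mg twice daily, days 8–23) on days 8 and 22, after an overnight fast of at least 8 h. Monitoring covered physical examination, vital signs, 12-lead ECG, haematology and clinical chemistry, and AEs graded by NCI CTCAE v4.03.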

[10] = human, plasma
[11] = test system: CYP3A4; assay: Effect of dabrafenib
[12] = test system: OATP1B1/1B3; assay: Effect of dabrafenib; format: in vivo, human
[13] = cited from earlier work; remark: listed apart in the source
[14] = in vivo; cited from earlier work
[15] = initial administration of dabrafenib vs midazolam alone
[16] = repeat dabrafenib dosing 150 mg twice daily (steady state) vs rosuvastatin alone
[17] = clinical study, coadministration with gemfibrozil

## CC(=O)C[C@H](c1ccccc1)c1c(O)c2ccccc2oc1=O [R‐warfarin]
[1]
  decrease in single‐dose AUC: 33%

## CC(=O)C[C@@H](c1ccccc1)c1c(O)c2ccccc2oc1=O [S‐warfarin]
[2]
  decrease in single‐dose AUC: 37%

## CC(C)(C(=O)O)c1nc(-c2cccc(NS(=O)(=O)c3c(F)cccc3F)c2F)c(-c2ccnc(N)n2)s1 [carboxy‐dabrafenib]
[3]
  inhibition of OATP1B1: inhibitors
[4]
  inhibition of OATP1B3: inhibitors

## CC(C)(C)c1nc(-c2cccc(NS(=O)(=O)c3c(F)cccc3F)c2F)c(-c2ccnc(N)n2)s1 [dabrafenib]
[3]
  inhibition of OATP1B1: inhibitors
[4]
  inhibition of OATP1B3: inhibitors
[5]
  induction of CYP2B6: induces
[6]
  induction of CYP3A4: induces
[7]
  inhibition of BCRP: inhibitors
[8]; dabrafenib HPMC capsules vs gelatin capsules
  AUC HPMC/gelatin: 1.8 fold
[8]; single oral dose of dabrafenib
  median terminal‐phase half‐life (t1/2): ≈ 8 hours
  time of peak plasma concentrations after dosing: approximately 2 hours
[8]; single oral dose relative to an intravenous microdose
  oral bioavailability: 94.5%

## CC(C)c1nc(-c2cccc(NS(=O)(=O)c3c(F)cccc3F)c2F)c(-c2ccnc(N)n2)s1 [desmethyl‐dabrafenib]
[3]
  inhibition of OATP1B1: inhibitors
[4]
  inhibition of OATP1B3: inhibitors
[7]
  inhibition of BCRP: inhibitors

## CC(C)(CO)c1nc(-c2cccc(NS(=O)(=O)c3c(F)cccc3F)c2F)c(-c2ccnc(N)n2)s1 [hydroxy‐dabrafenib]
[3]
  inhibition of OATP1B1: inhibitors
[4]
  inhibition of OATP1B3: inhibitors
[8]; dabrafenib metabolites
  terminal half‐life of metabolite: 582 min

## Cc1ncc2n1-c1ccc(Cl)cc1C(c1ccccc1F)=NC2 [midazolam]
[9]
  grade 4 presyncope attributed to midazolam dosing: 1 patient
[10]
  Tmax: 15 min
[11]; [15]
  change in midazolam AUC0‐∞: no change
  decrease in midazolam Cmax: 1%
[11]; initial and repeat dabrafenib dosing vs midazolam alone
  effect of dabrafenib on midazolam tmax: No effect
[11]; repeat dabrafenib dosing 150 mg twice daily (steady state) vs midazolam alone
  decrease in midazolam Cmax: 47%

## CC(C)c1nc(N(C)S(C)(=O)=O)nc(-c2ccc(F)cc2)c1/C=C/[C@@H](O)C[C@@H](O)CC(=O)O [rosuvastatin]
[12]; dabrafenib at initiation of dosing vs rosuvastatin alone
  increase in rosuvastatin Cmax: 1.9 fold
[12]; [16]
  increase in rosuvastatin AUC0‐∞: 7%
  increase in rosuvastatin Cmax: 2.56 fold and 2.6 fold
[13]; [17]
  rosuvastatin AUC change with gemfibrozil: 1.9 fold
  rosuvastatin Cmax change with gemfibrozil: 2.21 fold
[13]; healthy volunteer study, after 6 days of rifampin (inducer) dosing
  alteration in the PK parameters of rosuvastatin: no significant alteration
[13]; tipranavir/ritonavir 500 mg/200 mg twice daily for 11 days
  rosuvastatin AUC increase with tipranavir/ritonavir: 26%
[14]
  excreted unchanged in the feces: 90%

Reference: paper PMC8453865 (Clinical Pharmacology in Drug Development, 2021)
